Data taken from PMC9321909 (British Journal of Haematology, 2022).

Tested on: relapsed/refractory B‐cell malignancies
Assay: Anti-tumour activity assessment by disease-specific tumour response criteria
Format: in vivo, human (Chinese patients)
In short: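 Oral test compound at 320 mg QD or 160 mg BID until progression or unacceptable toxicity. Investigators assessed response every 12 weeks for one year after the first dose, then every 24 weeks. Criteria were iwCLL for CLL, NCI Working Group NHL criteria for SLL, FL, MZL and MCL, and International Workshops on WM criteria for WM. 95% CIs for rates were computed by Clopper–Pearson.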

[1] = part I, 160 mg BID, CLL/SLL (n = 5)
[2] = part I, 160 mg BID, NHL (n = 5)
[3] = part I, 160 mg BID, Total (N = 11)
[4] = part I, 320 mg QD, CLL/SLL (n = 4)
[5] = part I, 320 mg QD, Total (N = 10)

C=CC(=O)N1CCC([C@@H]2CCNc3c(C(N)=O)c(-c4ccc(Oc5ccccc5)cc4)nn32)CC1 [zanubrutinib]
Best overall response: CR (CLL/SLL (n = 9)): 3 (33.3) n (%)
Best overall response: CRi (CLL/SLL (n = 9)): 0 (0.0) n (%)
Best overall response: Discontinued prior to first assessment (CLL/SLL (n = 9)): 0 (0.0) n (%)
Best overall response: MR (CLL/SLL (n = 9)): 0 (0.0) n (%)
Best overall response: PD (CLL/SLL (n = 9)): 0 (0.0) n (%)
Best overall response: PR (CLL/SLL (n = 9)): 5 (55.6) n (%)
Best overall response: PR‐L (CLL/SLL (n = 9)): 1 (11.1) n (%)
Best overall response: Stable disease (CLL/SLL (n = 9)): 0 (0.0) n (%)
Best overall response: VGPR (CLL/SLL (n = 9)): 0 (0.0) n (%)
Complete response rate (CLL/SLL (n = 9)): 3 (33.3) n (%)
Overall response rate (CLL/SLL (n = 9)): 9 (100.0) n (%)
Partial response rate (PR or better) (CLL/SLL (n = 9)): 8 (88.9) n (%)
median PFS (CLL/SLL patients): 44.3 months
Best overall response: CR (FL (n = 26)): 4 (15.4) n (%)
Best overall response: CRi (FL (n = 26)): 0 (0.0) n (%)
Best overall response: Discontinued prior to first assessment (FL (n = 26)): 3 (11.5) n (%)
Best overall response: MR (FL (n = 26)): 0 (0.0) n (%)
Best overall response: PD (FL (n = 26)): 4 (15.4) n (%)
Best overall response: PR (FL (n = 26)): 8 (30.8) n (%)
Best overall response: PR‐L (FL (n = 26)): 0 (0.0) n (%)
Best overall response: Stable disease (FL (n = 26)): 7 (26.9) n (%)
Best overall response: VGPR (FL (n = 26)): 0 (0.0) n (%)
Complete response rate (FL (n = 26)): 4 (15.4) n (%)
Overall response rate (FL (n = 26)): 12 (46.2) n (%)
Partial response rate (PR or better) (FL (n = 26)): 12 (46.2) n (%)
Best overall response: CR (MCL (n = 2)): 1 (50.0) n (%)
Best overall response: CRi (MCL (n = 2)): 0 (0.0) n (%)
Best overall response: Discontinued prior to first assessment (MCL (n = 2)): 0 (0.0) n (%)
Best overall response: MR (MCL (n = 2)): 0 (0.0) n (%)
Best overall response: PD (MCL (n = 2)): 0 (0.0) n (%)
Best overall response: PR (MCL (n = 2)): 0 (0.0) n (%)
Best overall response: PR‐L (MCL (n = 2)): 0 (0.0) n (%)
Best overall response: Stable disease (MCL (n = 2)): 1 (50.0) n (%)
Best overall response: VGPR (MCL (n = 2)): 0 (0.0) n (%)
Complete response rate (MCL (n = 2)): 1 (50.0) n (%)
Overall response rate (MCL (n = 2)): 1 (50.0) n (%)
Partial response rate (PR or better) (MCL (n = 2)): 1 (50.0) n (%)
Best overall response: CR (MZL (n = 5)): 0 (0.0) n (%)
Best overall response: CRi (MZL (n = 5)): 0 (0.0) n (%)
Best overall response: Discontinued prior to first assessment (MZL (n = 5)): 2 (40.0) n (%)
Best overall response: MR (MZL (n = 5)): 0 (0.0) n (%)
Best overall response: PD (MZL (n = 5)): 0 (0.0) n (%)
Best overall response: PR (MZL (n = 5)): 0 (0.0) n (%)
Best overall response: PR‐L (MZL (n = 5)): 0 (0.0) n (%)
Best overall response: Stable disease (MZL (n = 5)): 3 (60.0) n (%)
Best overall response: VGPR (MZL (n = 5)): 0 (0.0) n (%)
Complete response rate (MZL (n = 5)): 0 (0.0) n (%)
Overall response rate (MZL (n = 5)): 0 (0.0) n (%)
Partial response rate (PR or better) (MZL (n = 5)): 0 (0.0) n (%)
Best overall response: CR (Total (N = 44)): 8 (18.2) n (%)
Best overall response: CRi (Total (N = 44)): 0 (0.0) n (%)
Best overall response: Discontinued prior to first assessment (Total (N = 44)): 5 (11.4) n (%)
Best overall response: MR (Total (N = 44)): 0 (0.0) n (%)
Best overall response: PD (Total (N = 44)): 4 (9.1) n (%)
Best overall response: PR (Total (N = 44)): 14 (31.8) n (%)
Best overall response: PR‐L (Total (N = 44)): 1 (2.3) n (%)
Best overall response: Stable disease (Total (N = 44)): 12 (27.3) n (%)
Best overall response: VGPR (Total (N = 44)): 0 (0.0) n (%)
Complete response rate (Total (N = 44)): 8 (18.2) n (%)
Overall response rate (Total (N = 44)): 23 (52.3) n (%)
Partial response rate (PR or better) (Total (N = 44)): 22 (50.0) n (%)
Best overall response: CR (WM (n = 2)): 0 (0.0) n (%)
Best overall response: CRi (WM (n = 2)): 0 (0.0) n (%)
Best overall response: Discontinued prior to first assessment (WM (n = 2)): 0 (0.0) n (%)
Best overall response: MR (WM (n = 2)): 0 (0.0) n (%)
Best overall response: PD (WM (n = 2)): 0 (0.0) n (%)
Best overall response: PR (WM (n = 2)): 1 (50.0) n (%)
Best overall response: PR‐L (WM (n = 2)): 0 (0.0) n (%)
Best overall response: Stable disease (WM (n = 2)): 1 (50.0) n (%)
Best overall response: VGPR (WM (n = 2)): 0 (0.0) n (%)
Complete response rate (WM (n = 2)): 0 (0.0) n (%)
Overall response rate (WM (n = 2)): 1 (50.0) n (%)
Partial response rate (PR or better) (WM (n = 2)): 1 (50.0) n (%)
complete response rate (CRR) (all 44 patients): 18.2%
overall response rate (ORR) (all 44 patients): 52.3%
median PFS (all patients): 16.4 months
median DOR (PR‐L or better) (all responders): 13.9 months
median time to response (all subtypes, responders (n = 23)): 2.8 months
Complete response rate [1]: 2 (40.0) n (%)
Overall response rate [1]: 5 (100.0) n (%)
Partial response rate (PR or better) [1]: 4 (80.0) n (%)
Complete response rate [2]: 1 (20.0) n (%)
Overall response rate [2]: 3 (60.0) n (%)
Partial response rate (PR or better) [2]: 3 (60.0) n (%)
Complete response rate [3]: 3 (27.3) n (%)
Overall response rate [3]: 8 (72.7) n (%)
Partial response rate (PR or better) [3]: 7 (63.6) n (%)
Complete response rate (part I, 160 mg BID, WM (n = 1)): 0 (0.0) n (%)
Overall response rate (part I, 160 mg BID, WM (n = 1)): 0 (0.0) n (%)
Partial response rate (PR or better) (part I, 160 mg BID, WM (n = 1)): 0 (0.0) n (%)
Complete response rate [4]: 1 (25.0) n (%)
Overall response rate [4]: 4 (100.0) n (%)
Partial response rate (PR or better) [4]: 4 (100.0) n (%)
Complete response rate (part I, 320 mg QD, NHL (n = 5)): 1 (20.0) n (%)
Overall response rate (part I, 320 mg QD, NHL (n = 5)): 3 (60.0) n (%)
Partial response rate (PR or better) (part I, 320 mg QD, NHL (n = 5)): 3 (60.0) n (%)
Complete response rate [5]: 2 (20.0) n (%)
Overall response rate [5]: 8 (80.0) n (%)
Partial response rate (PR or better) [5]: 8 (80.0) n (%)
Complete response rate (part I, 320 mg QD, WM (n = 1)): 0 (0.0) n (%)
Overall response rate (part I, 320 mg QD, WM (n = 1)): 1 (100.0) n (%)
Partial response rate (PR or better) (part I, 320 mg QD, WM (n = 1)): 1 (100.0) n (%)
Study day at disease progression (patient 101 016, FL): Day 162
Study day at disease progression (patient 102 002, CLL): Day 672
BOR by investigator (patient 102 004, WM): Stable disease
Study day at disease progression (patient 102 004, WM): Day 336
BOR by investigator (patient 102 006, CLL): PR‐L
Study day at disease progression (patient 102 006, CLL): Day 1345
CRR (patients with CLL/SLL): 33.3%
median overall survival (total population): not reached
